As a reminder, the Ki is the equilibrium dissociation constant of an inhibitor or competing ligand from its target. A lower Ki goes with tighter binding.

Data on two compounds can be found in article PMC4672865 (Organic letters, 2015).

The assay deals with DNA polymerase β (pol β) (Homo sapiens, UniProt P06746). Nature of the assay: X-ray crystal structure of ternary complex with DNA. Format: biochemical. In a few lines: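 Standard gel assay of pol β: test compound at variable concentrations against a constant dTTP concentration. An observed rate is determined at each inhibitor concentration, rates are plotted against inhibitor concentration, and the data are fit to a hyperbolic decay curve to calculate Ki. Crystal structures are of ternary complexes of test compound with pol β and DNA.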

Regarding `Cc1cn([C@H]2C[C@H](O)[C@@H](COP(=O)(O)CP(=O)(O)NP(=O)(O)O)O2)c(=O)[nH]c1=O` [1a, (α,β)-CH2-(β,γ)-NH-dTTP], the Ki amounted to 2.7 µM.

In turn, `Cc1cn([C@H]2C[C@H](O)[C@@H](COP(=O)(O)NP(=O)(O)CP(=O)(O)O)O2)c(=O)[nH]c1=O` [1b, (α,β)-NH-(β,γ)-CH2-dTTP] registered a Ki of 23 µM. Compared with the last compound, the Ki is about 8.5-fold higher.
